Measured values reported in ChEMBL document CHEMBL4145582, “Cytotoxic and Antibacterial Eremophilane Sesquiterpenes from the Marine-Derived Fungus Cochliobolus lunatus SCSIO41401” (J Nat Prod, 2018).
pIC50: −log10 of the molar value.

Assays:
[1] = system: ACHN; assay: Induction of apoptosis in human ACHN cells assessed as viable cells at 1 uM after 24 hrs by Annexin V-FITC/propidium iodide staining based flow cytometric method (reference value: 100%); format: functional; conditions: read-out: Activity
How it was run: (§1)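 ACHN cells are treated at 1, 2 and 4 μM for 24, 48 and 72 h. Cells are then double-stained with annexin V-FITC and propidium iodide and analysed by flow cytometry. Early apoptotic, late apoptotic, necrotic and viable fractions are quantified.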

[2] = system: ACHN; assay: Induction of apoptosis in human ACHN cells assessed as early apoptotic cells at 4 uM after 24 hrs by Annexin V-FITC/propidium iodide staining based flow cytometric method (reference value: 0%); format: functional; how it was run: as §1
[3] = system: ACHN; assay: Induction of apoptosis in human ACHN cells assessed as early apoptotic cells at 2 uM after 48 hrs by Annexin V-FITC/propidium iodide staining based flow cytometric method (reference value: 0%); format: functional; how it was run: as §1
[4] = system: ACHN; assay: Induction of apoptosis in human ACHN cells assessed as viable cells at 4 uM after 24 hrs by Annexin V-FITC/propidium iodide staining based flow cytometric method (reference value: 100%); format: functional; conditions: read-out: Activity; how it was run: as §1
[5] = system: HepG2; assay: Cytotoxicity against human HepG2 cells after 6 days by MTT assay; format: functional, cell-based; conditions: HepG2, 144 h
How it was run: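 HepG-2 and SGC7901 cells; growth inhibition read by MTT method, with 5-fluorouracil as positive control.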

[6] = system: ACHN; assay: Induction of apoptosis in human ACHN cells assessed as early apoptotic cells at 2 uM after 72 hrs by Annexin V-FITC/propidium iodide staining based flow cytometric method (reference value: 0%); format: functional; how it was run: as §1
[7] = system: ACHN; assay: Induction of apoptosis in human ACHN cells assessed as late apoptotic cells at 4 uM after 48 hrs by Annexin V-FITC/propidium iodide staining based flow cytometric method (reference value: 0%); format: functional; how it was run: as §1
[8] = system: ACHN; assay: Induction of apoptosis in human ACHN cells assessed as necrotic cells at 2 uM after 24 hrs by Annexin V-FITC/propidium iodide staining based flow cytometric method (reference value: 0%); format: functional; how it was run: as §1
[9] = system: ACHN; assay: Induction of apoptosis in human ACHN cells assessed as viable cells at 2 uM after 48 hrs by Annexin V-FITC/propidium iodide staining based flow cytometric method (reference value: 100%); format: functional; conditions: read-out: Activity; how it was run: as §1
[10] = system: OS-RC-2; assay: Cytotoxicity against human OS-RC2 cells after 72 hrs by CCK8 assay; format: functional, cell-based; conditions: OS-RC-2, 72 h
How it was run: (§2)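 Renal cancer lines ACHN, 786-O and OS-RC-2; cell viability read by CCK-8 assay, with sorafenib as positive control.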

[11] = system: ACHN; assay: Cytotoxicity against human ACHN cells after 72 hrs by CCK8 assay; format: functional, cell-based; how it was run: as §2
[12] = system: ACHN; assay: Induction of apoptosis in human ACHN cells assessed as early apoptotic cells at 1 uM after 24 hrs by Annexin V-FITC/propidium iodide staining based flow cytometric method (reference value: 0%); format: functional; how it was run: as §1
[13] = system: ACHN; assay: Induction of apoptosis in human ACHN cells assessed as early apoptotic cells at 4 uM after 72 hrs by Annexin V-FITC/propidium iodide staining based flow cytometric method (reference value: 0%); format: functional; how it was run: as §1
[14] = system: ACHN; assay: Induction of apoptosis in human ACHN cells assessed as necrotic cells at 4 uM after 24 hrs by Annexin V-FITC/propidium iodide staining based flow cytometric method (reference value: 0%); format: functional; how it was run: as §1
[15] = system: ACHN; assay: Induction of apoptosis in human ACHN cells assessed as viable cells at 1 uM after 72 hrs by Annexin V-FITC/propidium iodide staining based flow cytometric method (reference value: 100%); format: functional; conditions: read-out: Activity; how it was run: as §1
[16] = system: ACHN; assay: Induction of apoptosis in human ACHN cells assessed as early apoptotic cells at 1 uM after 72 hrs by Annexin V-FITC/propidium iodide staining based flow cytometric method (reference value: 0%); format: functional; how it was run: as §1
[17] = system: ACHN; assay: Induction of apoptosis in human ACHN cells assessed as viable cells at 2 uM after 72 hrs by Annexin V-FITC/propidium iodide staining based flow cytometric method (reference value: 100%); format: functional; conditions: read-out: Activity; how it was run: as §1
[18] = system: ACHN; assay: Induction of apoptosis in human ACHN cells assessed as necrotic cells at 1 uM after 72 hrs by Annexin V-FITC/propidium iodide staining based flow cytometric method (reference value: 0%); format: functional; how it was run: as §1
[19] = system: Pasteurella multocida; assay: Antimicrobial activity against Pasteurella multocida subsp. multocida ATCC 43137 after 24 hrs by serial dilution method; format: functional; conditions: ATCC 43137, 24 h
How it was run: (§3)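 Serial broth dilution in 96-well microtiter plates. Compounds and controls are dissolved in DMSO as stock. Bacteria are grown overnight at 37 °C, then diluted to 10^6 cfu/mL. E. coli and S. aureus are grown in Luria–Bertani broth. P. multocida and E. rhusiopathiae are grown in trypticase soy broth with 10% calf serum. Plates are incubated at 37 °C for 24 h and read at 630 nm.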

[20] = system: ACHN; assay: Induction of apoptosis in human ACHN cells assessed as viable cells at 4 uM after 72 hrs by Annexin V-FITC/propidium iodide staining based flow cytometric method (reference value: 100%); format: functional; conditions: read-out: Activity; how it was run: as §1
[21] = system: ACHN; assay: Induction of apoptosis in human ACHN cells assessed as early apoptotic cells at 2 uM after 24 hrs by Annexin V-FITC/propidium iodide staining based flow cytometric method (reference value: 0%); format: functional; how it was run: as §1
[22] = system: 786-0; assay: Cytotoxicity against human 786-O cells after 72 hrs by CCK8 assay; format: functional, cell-based; conditions: 786-0, 72 h; how it was run: as §2
[23] = system: ACHN; assay: Induction of apoptosis in human ACHN cells assessed as necrotic cells at 1 uM after 48 hrs by Annexin V-FITC/propidium iodide staining based flow cytometric method (reference value: 0%); format: functional; how it was run: as §1
[24] = system: ACHN; assay: Induction of apoptosis in human ACHN cells assessed as necrotic cells at 2 uM after 48 hrs by Annexin V-FITC/propidium iodide staining based flow cytometric method (reference value: 0%); format: functional; how it was run: as §1
[25] = system: Escherichia coli; assay: Antimicrobial activity against Escherichia coli ATCC 25922 after 24 hrs by serial dilution method; format: functional; conditions: ATCC 25922, 24 h; how it was run: as §3
[26] = system: ACHN; assay: Induction of apoptosis in human ACHN cells assessed as late apoptotic cells at 2 uM after 24 hrs by Annexin V-FITC/propidium iodide staining based flow cytometric method (reference value: 0%); format: functional; how it was run: as §1
[27] = system: ACHN; assay: Induction of apoptosis in human ACHN cells assessed as late apoptotic cells at 2 uM after 72 hrs by Annexin V-FITC/propidium iodide staining based flow cytometric method (reference value: 0%); format: functional; how it was run: as §1
[28] = system: Staphylococcus aureus; assay: Antimicrobial activity against Staphylococcus aureus subsp. aureus Rosenbach ATCC 25923 after 24 hrs by serial dilution method; format: functional; conditions: Rosenbach ATCC 25923, 24 h; how it was run: as §3
[29] = system: ACHN; assay: Induction of apoptosis in human ACHN cells assessed as necrotic cells at 4 uM after 48 hrs by Annexin V-FITC/propidium iodide staining based flow cytometric method (reference value: 0%); format: functional; how it was run: as §1
[30] = system: ACHN; assay: Induction of apoptosis in human ACHN cells assessed as late apoptotic cells at 1 uM after 72 hrs by Annexin V-FITC/propidium iodide staining based flow cytometric method (reference value: 0%); format: functional; how it was run: as §1
[31] = system: ACHN; assay: Induction of apoptosis in human ACHN cells assessed as late apoptotic cells at 4 uM after 72 hrs by Annexin V-FITC/propidium iodide staining based flow cytometric method (reference value: 0%); format: functional; how it was run: as §1
[32] = system: ACHN; assay: Induction of apoptosis in human ACHN cells assessed as necrotic cells at 2 uM after 72 hrs by Annexin V-FITC/propidium iodide staining based flow cytometric method (reference value: 0%); format: functional; how it was run: as §1
[33] = system: ACHN; assay: Induction of apoptosis in human ACHN cells assessed as late apoptotic cells at 1 uM after 48 hrs by Annexin V-FITC/propidium iodide staining based flow cytometric method (reference value: 0%); format: functional; how it was run: as §1

C=C(/C=N/O)[C@]1(OC)C[C@@]2(C)C(=CC1=O)C=C[C@H](OC(=O)/C=C/C(C)=C/[C@@H](C)CC)[C@@H]2C
viability at 1 µM [1]: 93.2% | Activity [2]: 1.1% | Activity [3]: 2.3% | viability at 4 µM [4]: 76% | pIC50 [5]: 5.23 | Activity [6]: 6.8% | Activity [7]: 11.3% | Activity [8]: 7.2% | viability at 2 µM [9]: 87.1% | pIC50 [10]: < 4.30 | pIC50 [11]: 5.51 | Activity [12]: 0.6% | Activity [13]: 83.8% | Activity [14]: 21.8% | viability at 1 µM [15]: 90.8% | Activity [16]: 1.8% | viability at 2 µM [17]: 80.5% | Activity [18]: 6.2% | MIC [19]: > 100 µg/mL | viability at 4 µM [20]: 6.9% | Activity [21]: 0.8% | pIC50 [22]: 4.57 | Activity [23]: 6% | Activity [24]: 9.3% | MIC [25]: > 100 µg/mL | Activity [26]: 0.7% | Activity [27]: 3.8% | MIC [28]: > 100 µg/mL | Activity [29]: 19.5% | Activity [30]: 1.1% | Activity [31]: 8.5% | Activity [32]: 9% | Activity [33]: 1.2%
